{
  "source": "ChEMBL document CHEMBL4396869",
  "about": "“Design and Synthesis of Selective Phosphodiesterase 4D (PDE4D) Allosteric Inhibitors for the Treatment of Fragile X Syndrome and Other Brain Disorders” (J Med Chem, 2019)",
  "key": {"[1]": {"assay": "Drug level in human hepatocytes treated with 2-(4-((2-(3-Chlorophenyl)-6-ethylpyrimidin-4-yl)methyl)phenyl)acetamide assessed as metabolite formation measured after 4 hrs by LC-UV/MS/MS analysis", "assay_type": "ADME, cell-based, Hepatocyte", "outline": "(§1)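 Metabolite identification: cryopreserved hepatocytes from male Wistar rat or human, 0.5×10^6 cells/mL in suspension, incubated 4 h at 37 °C; incubation medium analysed by LC-UV/MS/MS.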"}, "[2]": {"assay": "Drug level in Wistar rat hepatocytes treated with 2-(4-((2-(3-Chlorophenyl)-6-ethylpyrimidin-4-yl)methyl)phenyl)acetamide assessed as metabolite formation measured after 4 hrs by LC-UV/MS/MS analysis", "assay_type": "ADME, cell-based, Hepatocyte", "outline": "as §1"}, "[3]": {"assay": "Oral bioavailability in mouse", "assay_type": "ADME, organism-based", "details": "in vivo"}, "[4]": {"assay": "(§2) Inhibition of recombinant human His6-tagged PDE4D7 UCR1 S129D mutant expressed in baculovirus infected Sf9 insect cells using cAMP as substrate preincubated for 5 to 10 mins followed by substrate addition and measured for 10 mins in presence of BSA by yeast myokinase/pyruvate kinase/lactate dehydrogenase-coupled fluorescence assay"}, "[5]": {"assay": "Therapeutic index, ratio of compound effect for induction of emesis in ICR mouse assessed as reduction in ketamine/xylazine-induced duration of anesthesia at 10 to 30 mg/kg, po to compound effect for memory enhancement effect in ICR mouse assessed as improvement in novel object discrimination at 1 to 3 mg/kg, po", "assay_type": "toxicity, organism-based", "details": "in vivo", "outline": "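Male ICR mice (25–30 g) were gavaged with compound in 5% DMSO, 5% Solutol in PBS. Object recognition ran as 10 min habituation on day 1, 5 min training on day 2 and 5 min testing on day 3, scored as d2 = (b−a)/(a+b). Thirty minutes after an oral dose, ketamine 80 mg/kg plus xylazine 10 mg/kg was given IP, and anesthesia duration was timed from loss to return of the righting reflex. The index compares effective doses in the two tests.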"}, "[6]": {"assay": "Ratio of AUC in po dosed mouse brain to plasma", "assay_type": "ADME, organism-based", "outline": "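Mice were dosed orally in 5% DMSO, 5% Solutol, 90% PBS. Drug exposure was measured in plasma and brain, and the ratio was taken from brain AUC over plasma AUC.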"}, "Homo sapiens [7]": {"species": "Homo sapiens", "assay": "Selectivity ratio of IC50 for recombinant human His6-tagged PDE4B1 UCR1 S133D mutant expressed in baculovirus infected Sf9 insect cells to IC50 for recombinant human His6-tagged PDE4D7 UCR1 S129D mutant expressed in baculovirus infected Sf9 insect cells"}, "[8]": {"assay": "Protein binding in dog plasma", "assay_type": "ADME, cell-free, Canis lupus familiaris", "details": "read-out: PPB"}, "Cytochrome P450 2D6": {"target": "Cytochrome P450 2D6 (Homo sapiens, UniProt P10635)", "sequence (P10635 whole entry)": "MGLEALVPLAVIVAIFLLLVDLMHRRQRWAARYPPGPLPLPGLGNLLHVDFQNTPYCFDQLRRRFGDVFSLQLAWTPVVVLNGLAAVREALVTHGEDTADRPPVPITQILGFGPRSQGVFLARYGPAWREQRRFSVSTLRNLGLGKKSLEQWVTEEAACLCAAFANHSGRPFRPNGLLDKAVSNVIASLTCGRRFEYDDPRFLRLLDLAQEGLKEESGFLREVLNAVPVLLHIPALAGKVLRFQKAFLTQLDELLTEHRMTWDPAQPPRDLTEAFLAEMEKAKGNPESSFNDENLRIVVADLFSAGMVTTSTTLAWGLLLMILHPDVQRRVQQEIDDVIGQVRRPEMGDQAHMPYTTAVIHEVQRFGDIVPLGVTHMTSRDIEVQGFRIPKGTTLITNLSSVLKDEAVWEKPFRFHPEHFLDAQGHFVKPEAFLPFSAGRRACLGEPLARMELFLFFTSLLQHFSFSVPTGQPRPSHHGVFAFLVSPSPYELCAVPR", "assay": "Inhibition of CYP2D6 (unknown origin) by fluorescence-based assay", "assay_type": "ADME", "outline": "(§3)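 CYP inhibition run with a fluorescent substrate by a contract laboratory under standard protocols; IC50 reported.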"}, "Cytochrome P450 3A4": {"target": "Cytochrome P450 3A4 (Homo sapiens, UniProt P08684)", "sequence (P08684 whole entry)": "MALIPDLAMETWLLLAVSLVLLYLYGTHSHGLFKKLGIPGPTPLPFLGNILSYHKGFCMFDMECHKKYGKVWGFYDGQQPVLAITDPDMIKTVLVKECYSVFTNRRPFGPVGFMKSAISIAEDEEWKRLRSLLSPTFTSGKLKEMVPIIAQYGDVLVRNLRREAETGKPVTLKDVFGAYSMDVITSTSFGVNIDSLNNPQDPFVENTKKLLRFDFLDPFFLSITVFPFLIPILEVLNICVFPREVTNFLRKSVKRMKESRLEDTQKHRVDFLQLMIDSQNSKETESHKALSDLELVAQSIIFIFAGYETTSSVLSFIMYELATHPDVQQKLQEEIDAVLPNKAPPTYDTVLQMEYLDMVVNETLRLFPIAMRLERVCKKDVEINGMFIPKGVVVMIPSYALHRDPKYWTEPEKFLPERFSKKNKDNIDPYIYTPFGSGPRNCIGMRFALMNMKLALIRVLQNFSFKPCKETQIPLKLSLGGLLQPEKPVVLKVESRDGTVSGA", "assay": "Inhibition of CYP3A4 (unknown origin) by fluorescence-based assay", "assay_type": "ADME", "outline": "as §3"}, "[9]": {"assay": "Half life in po dosed mouse plasma", "assay_type": "ADME, organism-based", "details": "in vivo"}, "[10]": {"assay": "Permeability across apical to basal side in MDCK-MDR1 cells", "assay_type": "ADME, cell-based, Canis lupus familiaris", "details": "dog", "outline": "(§4)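 Cellular permeability in MDCK-MDR1 cells, apical-to-basal and basal-to-apical, run by a contract lab using standard protocols. Efflux ratio taken as B-A/A-B.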"}, "Homo sapiens [11]": {"species": "Homo sapiens", "assay": "Selectivity ratio of IC50 for recombinant human wild-type His6-tagged PDE4D7 UCR1 domain (S129 residues) expressed in baculovirus infected Sf9 insect cells to IC50 for recombinant human His6-tagged PDE4D7 UCR1 S129D mutant expressed in baculovirus infected Sf9 insect cells"}, "[12]": {"assay": "Stability in dog liver microsomes assessed as parent compound remaining at 1 uM measured after 30 mins by LC-MS/MS analysis", "assay_type": "ADME, Canis lupus familiaris, Microsome", "details": "read-out: Stability", "outline": "(§5)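 Liver microsome stability run by a contract lab using standard protocols. Parent compound remaining measured after 30 min incubation.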"}, "[13]": {"assay": "Stability in human hepatocytes assessed as parent compound remaining measured after 4 hrs by LC-UV/MS/MS analysis", "assay_type": "ADME, cell-based, Hepatocyte", "details": "read-out: Stability", "outline": "(§6)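 Metabolite identification run with cryopreserved hepatocytes from male Wistar rats and from humans, 0.5×10^6 cells/mL in suspension, incubated 4 h at 37 °C. Incubation medium analysed by LC-UV/MS/MS.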"}, "[14]": {"assay": "as §2, with “human wild-type” for “human”, “domain (S129 residues)” for “S129D mutant”, “mins” for “mins in presence of BSA”"}, "[15]": {"assay": "Solubility of the compound in FaSSIF", "assay_type": "physicochemical", "details": "simulated gi fluid", "outline": "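Kinetic solubility measured in fasted state simulated intestinal fluid (FaSSIF), run by a contract lab using standard protocols.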"}, "[16]": {"assay": "Protein binding in mouse plasma", "assay_type": "ADME, cell-free", "details": "read-out: PPB"}, "[17]": {"assay": "Permeability across basal to apical side in MDCK-MDR1 cells", "assay_type": "ADME, cell-based, Canis lupus familiaris", "details": "dog", "outline": "as §4"}, "Mus musculus [18]": {"test_system": "Mus musculus", "assay": "Induction of emesis in ICR mouse assessed as reduction in ketamine/xylazine-induced duration of anesthesia at 10 to 30 mg/kg, po pretreated for 30 mins followed by ketamine/xylazine addition", "assay_type": "organism-based", "details": "in vivo", "outline": "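Male ICR mice, 25–30 g. Test agents given by oral gavage in 5% DMSO, 5% Solutol in PBS, or rolipram IP; ketamine (80 mg/kg) plus xylazine (10 mg/kg) IP given 30 min after PO or 15 min after IP dosing. Endpoint: time from loss to return of righting reflex.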"}, "[19]": {"assay": "Stability in Wistar rat hepatocytes assessed as parent compound remaining measured after 4 hrs by LC-UV/MS/MS analysis", "assay_type": "ADME, cell-based, Hepatocyte", "details": "read-out: Stability", "outline": "as §6"}, "[20]": {"assay": "Stability in rat liver microsomes assessed as parent compound remaining at 1 uM measured after 30 mins by LC-MS/MS analysis", "assay_type": "ADME, Microsome", "details": "read-out: Stability", "outline": "as §5"}, "[21]": {"assay": "Stability in mouse liver microsomes assessed as parent compound remaining at 1 uM measured after 30 mins by LC-MS/MS analysis", "assay_type": "ADME, Microsome", "details": "read-out: Stability", "outline": "as §5"}, "[22]": {"assay": "Efflux ratio of permeability across basal to apical side over apical to basal side in MDCK-MDR1 cells", "assay_type": "ADME, cell-based, Canis lupus familiaris", "details": "dog"}, "[23]": {"target": "3',5'-cyclic-AMP phosphodiesterase 4B (Homo sapiens, UniProt Q07343, S133D)", "sequence (Q07343 whole entry S133D)": "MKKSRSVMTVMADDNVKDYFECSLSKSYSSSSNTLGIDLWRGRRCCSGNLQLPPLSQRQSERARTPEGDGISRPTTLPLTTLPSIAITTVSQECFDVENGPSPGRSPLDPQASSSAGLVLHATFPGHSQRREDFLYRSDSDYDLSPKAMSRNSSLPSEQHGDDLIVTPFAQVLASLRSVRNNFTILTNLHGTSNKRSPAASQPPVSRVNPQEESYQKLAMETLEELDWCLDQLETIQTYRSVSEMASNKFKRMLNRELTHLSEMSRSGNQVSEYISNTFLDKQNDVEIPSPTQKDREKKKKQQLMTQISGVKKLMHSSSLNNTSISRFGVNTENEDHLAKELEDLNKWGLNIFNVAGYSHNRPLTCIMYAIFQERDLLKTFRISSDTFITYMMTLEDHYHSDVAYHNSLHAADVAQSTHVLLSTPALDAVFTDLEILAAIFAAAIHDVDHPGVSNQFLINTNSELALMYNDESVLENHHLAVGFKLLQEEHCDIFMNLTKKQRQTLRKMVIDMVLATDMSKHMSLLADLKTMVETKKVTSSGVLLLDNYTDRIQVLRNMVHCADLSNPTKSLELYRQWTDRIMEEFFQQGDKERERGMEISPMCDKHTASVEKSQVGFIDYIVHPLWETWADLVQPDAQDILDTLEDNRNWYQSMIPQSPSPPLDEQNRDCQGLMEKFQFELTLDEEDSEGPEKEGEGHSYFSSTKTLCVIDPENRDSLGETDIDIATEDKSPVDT", "assay": "as §2, with “PDE4B1” for “PDE4D7”, “S133D” for “S129D”, “mins” for “mins in presence of BSA”"}, "[24]": {"assay": "Aqueous kinetic solubility of the compound at pH 7 at 100 uM measured after 1 hr", "assay_type": "physicochemical", "details": "buffer, pH 7, 1 h"}, "[25]": {"assay": "Protein binding in rat plasma", "assay_type": "ADME, cell-free", "details": "read-out: PPB"}, "[26]": {"assay": "Stability in human liver microsomes assessed as parent compound remaining at 1 uM measured after 30 mins by LC-MS/MS analysis", "assay_type": "ADME, Microsome", "details": "read-out: Stability", "outline": "as §5"}, "[27]": {"assay": "Stability in monkey liver microsomes assessed as parent compound remaining at 1 uM measured after 30 mins by LC-MS/MS analysis", "assay_type": "ADME, Macaca mulatta, Microsome", "details": "rhesus monkey, read-out: Stability", "outline": "as §5"}, "Cytochrome P450 2C19": {"target": "Cytochrome P450 2C19 (Homo sapiens, UniProt P33261)", "sequence (P33261 whole entry)": "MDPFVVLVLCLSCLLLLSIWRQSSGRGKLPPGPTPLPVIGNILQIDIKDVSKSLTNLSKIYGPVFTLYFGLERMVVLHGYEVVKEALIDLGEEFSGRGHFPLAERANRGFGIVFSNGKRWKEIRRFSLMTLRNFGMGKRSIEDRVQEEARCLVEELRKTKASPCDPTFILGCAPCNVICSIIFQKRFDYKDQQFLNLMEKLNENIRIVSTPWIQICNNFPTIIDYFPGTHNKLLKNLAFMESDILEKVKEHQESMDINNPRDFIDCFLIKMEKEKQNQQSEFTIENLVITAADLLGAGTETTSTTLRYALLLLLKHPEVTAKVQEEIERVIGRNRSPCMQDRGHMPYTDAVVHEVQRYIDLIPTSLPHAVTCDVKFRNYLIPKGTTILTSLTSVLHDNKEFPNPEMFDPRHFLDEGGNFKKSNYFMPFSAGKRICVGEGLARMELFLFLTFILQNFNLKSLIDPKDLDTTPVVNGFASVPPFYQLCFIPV", "assay": "Inhibition of […] (unknown origin) by fluorescence-based assay", "assay_type": "ADME", "outline": "as §3"}, "Cytochrome P450 2C9": {"target": "Cytochrome P450 2C9 (Homo sapiens, UniProt P11712)", "sequence (P11712 whole entry)": "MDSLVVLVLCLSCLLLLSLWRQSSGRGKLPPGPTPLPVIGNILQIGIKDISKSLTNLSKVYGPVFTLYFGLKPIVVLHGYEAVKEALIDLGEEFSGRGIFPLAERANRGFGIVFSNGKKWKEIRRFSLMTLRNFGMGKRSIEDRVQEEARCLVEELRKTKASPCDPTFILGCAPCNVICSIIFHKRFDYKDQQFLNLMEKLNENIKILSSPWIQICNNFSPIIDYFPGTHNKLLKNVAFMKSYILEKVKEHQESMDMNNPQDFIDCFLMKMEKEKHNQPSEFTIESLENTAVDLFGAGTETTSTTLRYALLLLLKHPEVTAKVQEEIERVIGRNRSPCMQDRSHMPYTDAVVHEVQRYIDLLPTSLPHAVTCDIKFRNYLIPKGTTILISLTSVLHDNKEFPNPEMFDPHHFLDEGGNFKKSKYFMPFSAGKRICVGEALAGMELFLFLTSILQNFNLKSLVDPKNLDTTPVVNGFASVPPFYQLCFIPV", "assay": "Inhibition of CYP2C9 (unknown origin) by fluorescence-based assay", "assay_type": "ADME", "outline": "as §3"}, "Mus musculus [28]": {"test_system": "Mus musculus", "assay": "Memory enhancement effect in ICR mouse assessed as improvement in novel object discrimination at 1 to 3 mg/kg, po administered via gavage measured for 5 mins by open field test", "assay_type": "functional, organism-based", "outline": "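Male ICR mice (25–30 g), dosed by oral gavage in 5% DMSO, 5% Solutol in PBS. Three phases in an open field box: 10 min habituation on day 1, 5 min training with identical objects on day 2, 5 min test with familiar and novel objects on day 3 (24 h delay). Exploration times recorded; discrimination index d2 = (b − a)/(a + b).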"}, "[29]": {"assay": "Protein binding in human plasma", "assay_type": "ADME, cell-free", "details": "read-out: PPB"}, "[30]": {"assay": "Half life in po dosed mouse brain", "assay_type": "ADME, organism-based", "details": "in vivo"}, "[31]": {"assay": "as §2, with “mins” for “mins in presence of BSA”"}},
  "note": "Activity calls are given as the source filed them. The calls are words filed in the database; no cut-off is given here.",
  "data": [
    {"smiles": "CCc1cc(Cc2ccc(CC(=O)O)cc2)nc(-c2cccc(Cl)c2)n1", "values": [
      {"measurement": "Drug metabolism", "setting": "[1]", "result": "Metabolite_Detected"},
      {"measurement": "Drug metabolism", "setting": "[2]", "result": "Metabolite_Detected"}
    ]},
    {"smiles": "CCc1cc(Cc2ccc(CC(N)=O)cc2)nc(-c2cccc(Cl)c2)n1", "values": [
      {"measurement": "bioavailability", "setting": "[3]", "result": 53, "unit": "%"},
      {"measurement": "inhibition", "setting": "[4]", "result": "Active"},
      {"measurement": "selectivity ratio", "setting": "[5]", "result": 10},
      {"measurement": "Ratio AUC", "setting": "[6]", "result": 2.7},
      {"measurement": "Ratio IC50", "setting": "Homo sapiens [7]", "result": 132},
      {"measurement": "fraction unbound", "setting": "[8]", "result": "0.002 to 0.005"},
      {"measurement": "IC50", "setting": "Cytochrome P450 2D6", "result": "> 100", "unit": "µM"},
      {"measurement": "IC50", "setting": "Cytochrome P450 3A4", "result": 5.9, "unit": "µM"},
      {"measurement": "t1/2", "setting": "[9]", "result": 27.6, "unit": "min"},
      {"measurement": "permeability", "setting": "[10]", "result": 24.1, "unit": "×10⁻⁶ cm/s"},
      {"measurement": "Ratio IC50", "setting": "Homo sapiens [11]", "result": 184},
      {"measurement": "remaining at 0.5 h, 1 µM", "setting": "[12]", "result": "54 to 90", "unit": "%"},
      {"measurement": "remaining at 4 h", "setting": "[13]", "result": 93.2, "unit": "%"},
      {"measurement": "IC50", "setting": "[14]", "result": 0.313, "unit": "µM"},
      {"measurement": "solubility", "setting": "[15]", "result": 100, "unit": "µM"},
      {"measurement": "fraction unbound", "setting": "[16]", "result": "0.002 to 0.005"},
      {"measurement": "permeability", "setting": "[17]", "result": 22, "unit": "×10⁻⁶ cm/s"},
      {"measurement": "Activity", "setting": "Mus musculus [18]", "result": "Toxic"},
      {"measurement": "remaining at 4 h", "setting": "[19]", "result": 66.8, "unit": "%"},
      {"measurement": "remaining at 0.5 h, 1 µM", "setting": "[20]", "result": "54 to 90", "unit": "%"},
      {"measurement": "remaining at 0.5 h, 1 µM", "setting": "[21]", "result": "54 to 90", "unit": "%"},
      {"measurement": "Ratio", "setting": "[22]", "result": 0.9},
      {"measurement": "IC50", "setting": "[23]", "result": 0.225, "unit": "µM"},
      {"measurement": "Kinetic_solubility", "setting": "[24]", "result": "< 1.6", "unit": "µM"},
      {"measurement": "fraction unbound", "setting": "[25]", "result": "0.002 to 0.005"},
      {"measurement": "remaining at 0.5 h, 1 µM", "setting": "[26]", "result": "54 to 90", "unit": "%"},
      {"measurement": "remaining at 0.5 h, 1 µM", "setting": "[27]", "result": "54 to 90", "unit": "%"},
      {"measurement": "IC50", "setting": "Cytochrome P450 2C19", "result": 29, "unit": "µM"},
      {"measurement": "IC50", "setting": "Cytochrome P450 2C9", "result": "> 100", "unit": "µM"},
      {"measurement": "Activity", "setting": "Mus musculus [28]", "result": "Active"},
      {"measurement": "fraction unbound", "setting": "[29]", "result": "0.002 to 0.005"},
      {"measurement": "t1/2", "setting": "[30]", "result": 26.4, "unit": "min"},
      {"measurement": "IC50", "setting": "[31]", "result": 0.0017, "unit": "µM"}
    ]}
  ]
}
